Assay results published in ChEMBL document CHEMBL4842318, “A γ-lactam siderophore antibiotic effective against multidrug-resistant Pseudomonas aeruginosa, Klebsiella pneumoniae, and Acinetobacter spp” (Eur J Med Chem, 2021).

Tests used:
Pseudomonas aeruginosa [1] = test: Antibacterial activity against wild type Pseudomonas aeruginosa isolate PR-651 leucine at 533 residue assessed as inhibition of bacterial growth by microdilution method; type: functional
In short: (§1)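 Broth microdilution MIC in iron-depleted (Chelex resin-treated) cation-adjusted Mueller-Hinton broth, following the protocol used for siderophore-containing antibiotics. Inoculum was lowered to 6 × 10^4 cfu/mL.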

Pseudomonas aeruginosa [2] = test: Antibacterial activity against Pseudomonas aeruginosa isolate PR-564 leucine at 533 residue assessed as inhibition of bacterial growth by microdilution method; type: functional
In short: (§2)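 Broth microdilution in Chelex-treated, iron-depleted cation-adjusted Mueller-Hinton broth, following the protocol used for siderophore-containing antibiotics; inoculum lowered to 6 × 10^4 cfu/mL; MIC read as growth inhibition, in μg/mL.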

[3] = Antibacterial activity against carbapenem susceptible Acinetobacter nosocomialis isolate PR-491 assessed as inhibition of bacterial growth at 1:1 compound to sulbactam concentration by microdilution method; type: functional
In short: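 Broth microdilution MIC in Chelex-treated, iron-depleted cation-adjusted Mueller-Hinton broth, inoculum 6 × 10^4 cfu/mL. Compound and sulbactam combined 1:1 by mass in a 2-fold dilution series.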

Acinetobacter baumannii [4] = test: Antibacterial activity against carbapenem resistant Acinetobacter baumannii isolate PR-384 assessed as inhibition of bacterial growth in presence of 20 ug/ml sulbactam by microdilution method; type: functional; settings: dose 20 µg/ml
Acinetobacter baumannii [5] = test: Antibacterial activity against carbapenem susceptible Acinetobacter baumannii isolate PR-478 assessed as inhibition of bacterial growth in presence of 20 ug/ml sulbactam by microdilution method; type: functional; settings: dose 20 µg/ml
In short: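 MIC by broth microdilution using iron-depleted (Chelex-treated) cation-adjusted Mueller-Hinton broth and 6 × 10^4 cfu/mL inoculum. Compound serially diluted with sulbactam held constant at 20 μg/mL.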

Acinetobacter baumannii [6] = test: Antibacterial activity against carbapenem resistant Acinetobacter baumannii isolate PR-399 assessed as bacterial growth inhibition by microdilution method; type: functional; in short: as §2
[7] = Metabolic stability in human microsomes assessed as half life; type: ADME, Microsome
Acinetobacter baumannii [8] = test: Antibacterial activity against carbapenem susceptible Acinetobacter baumannii isolate PR-464 assessed as bacterial growth inhibition by microdilution method; type: functional; in short: as §1
Acinetobacter baumannii [9] = test: Antibacterial activity against carbapenem resistant Acinetobacter baumannii isolate PR-423 assessed as inhibition of bacterial growth at 1:1 compound to sulbactam concentration by microdilution method; type: functional
In short: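 Iron-depleted (Chelex-treated) cation-adjusted Mueller-Hinton broth microdilution; inoculum 6 × 10^4 cfu/mL. Test agent and sulbactam mixed 1:1 by mass and serially 2-fold diluted together. MIC in μg/mL.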

Acinetobacter baumannii [10] = test: Antibacterial activity against carbapenem susceptible Acinetobacter baumannii isolate PR-434 assessed as bacterial growth inhibition by microdilution method; type: functional; in short: as §1
[11] = Antibacterial activity against carbapenem susceptible Acinetobacter nosocomialis isolate PR-412 assessed as inhibition of bacterial growth at 1:1 compound to sulbactam concentration by microdilution method; type: functional; in short: as §1
[12] = Antibacterial activity against carbapenem susceptible Acinetobacter nosocomialis isolate PR-362 assessed as bacterial growth inhibition by microdilution method; type: functional; in short: as §1
Acinetobacter baumannii [13] = test: Antibacterial activity against carbapenem resistant Acinetobacter baumannii isolate PR-482 assessed as bacterial growth inhibition by microdilution method; type: functional; in short: as §2
Pseudomonas aeruginosa [14] = test: Antibacterial activity against wild type Pseudomonas aeruginosa isolate PR-606 assessed as inhibition of bacterial growth by microdilution method; type: functional; in short: as §1

With `CC(C)(O/N=C(\C(=O)N[C@H]1CN2CC(C(=O)NCCN3C(=O)c4cc(O)c(O)cc4C3=O)=C(C(=O)O)N2C1=O)c1nc(N)sc1Cl)C(=O)O` the MIC (Pseudomonas aeruginosa [1]) was > 16 µg/mL, the MIC (Pseudomonas aeruginosa [2]) was > 16 µg/mL and the MIC [3] was 0.5 µg/mL. For the same molecule, the MIC (Acinetobacter baumannii [4]) was > 16 µg/mL, the MIC (Acinetobacter baumannii [5]) was ≤ 0.25 µg/mL and the MIC (Acinetobacter baumannii [6]) was > 16 µg/mL. The t1/2 [7] was > 1 h, the MIC (Acinetobacter baumannii [8]) was > 16 µg/mL and the MIC (Acinetobacter baumannii [9]) was 8 µg/mL. For the same molecule, the MIC (Acinetobacter baumannii [10]) was > 16 µg/mL, the MIC [11] was 1 µg/mL and the MIC [12] was > 16 µg/mL. For the same molecule, the MIC (Acinetobacter baumannii [13]) was > 16 µg/mL and the MIC (Pseudomonas aeruginosa [14]) was > 16 µg/mL.
